Test results as given in PMC4203516 (Autophagy, 2014).
“And” between values parts separate entries of the source, which are not always exact repeats. Identical values can stand only once. “Also recorded” adds a separate entry of the source.

Key:
[1] = Phase I dose escalation: adverse events and dose-limiting toxicities; type: in vivo, human
In short: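 Open-label, single-institution 3 + 3 escalation. IV temsirolimus 25 mg weekly was infused over 30 min after IV diphenhydramine 25–50 mg premedication. A 1-wk temsirolimus-alone run-in preceded daily oral HCQ (200, 400, 800, 1200 mg), split ≥6 h apart above 200 mg. Cycles lasted 4 wk. The DLT window was the first 6 wk, later 5 wk. Toxicity-evaluable patients took ≥1 HCQ dose. Blood counts were weekly, then every 2 wk.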

advanced solid tumors = test: RECIST 1.0 response, phase I dose escalation; type: in vivo, human
In short: (§1)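 Patients received IV temsirolimus 25 mg weekly, with a 1-wk single-agent run-in, then daily oral HCQ, treated until progression. Patients were evaluable for response after completing ≥2 wk of concurrent HCQ and temsirolimus. Progression was defined as >20% increase in measurable disease or appearance of a new lesion. Non-evaluable patients were replaced.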

advanced melanoma [2] = test: RECIST 1.0 response and progression-free survival, melanoma patients; type: in vivo, human
In short: as §1

[3] = HCQ whole blood population pharmacokinetics; type: in vivo, human
[4] = system: autophagic vacuoles in peripheral blood mononuclear cells (PBMC); test: Autophagic vacuole; type: in vivo, human; details: 1 wk, 24 h or 4 h after first TEM infusion, data pooled
[5] = system: cutaneous melanoma metastases; test: Autophagic vacuole accumulation in serial tumor biopsies by electron microscopy; type: in vivo, human; details: after 4 h of treatment with TEM, one melanoma patient
In short: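 Cutaneous melanoma metastases sampled serially by punch biopsy from patients on IV temsirolimus 25 mg weekly plus oral HCQ 1200 mg/d. Tumour was dissected on ice and fixed immediately in EM fixative (2% glutaraldehyde, as used for PBMC) before electron microscopy for autophagic vacuoles.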

advanced melanoma [6] = details: temsirolimus alone, of 33 patients; cited from earlier work
[7] = Total, all HCQ doses + TEM 25 mg weekly, N=39
[8] = daily HCQ 200 mg + TEM 25 mg weekly, N=11
[9] = daily HCQ 400 mg + TEM 25 mg weekly, N=3
[10] = daily HCQ 800 mg + TEM 25 mg weekly, N=9
[11] = daily HCQ 1200 mg + TEM 25 mg weekly, N=16
[12] = Phase I dose escalation, HCQ dose cohort 200 + TEM, N=6 evaluable
[13] = Phase I dose escalation, HCQ dose cohort 400 + TEM, N=3
[14] = Phase I dose escalation, HCQ dose cohort 800 + TEM, N=9
[15] = Phase I dose escalation, HCQ dose cohort 1200 + TEM, N=3
[16] = Phase I dose escalation, Total, N=21 evaluable
[17] = dose escalation, of 19 patients
[18] = Melanoma patients, HCQ dose cohort 200–800 + TEM, N=6
[19] = Melanoma patients, HCQ dose cohort 1200 + TEM, N=13
[20] = melanoma expansion, of 12 patients, HCQ 1200 mg/d + TEM
[21] = population PK, 1000 bootstrap runs
[22] = population PK, whole blood, 34 patients, oral HCQ

Structure (SMILES): CCN(CCO)CCCC(C)Nc1ccnc2cc(Cl)ccc12 (stereo not drawn) [HCQ, hydroxychloroquine]
- Anal fissure G1–2, % [1, 7]: 5%
- Anal fissure G1–2, patients [1, 7]: 2
- Anemia G1–2, patients [1, 7]: 4
- Anemia G3–4, patients [1, 7]: 4
- Anorexia G1–2, % [1, 7]: 41%
- Anorexia G1–2, patients [1, 7]: 16
- Anorexia G3–4, % [1, 7]: 8%
- Anorexia G3–4, patients [1, 7]: 3
- Constipation G1–2, % [1, 7]: 13%
- Constipation G1–2, patients [1, 7]: 5
- Diarrhea G1–2, patients [1, 7]: 7
- Dizziness G1–2, % [1, 7]: 5%
- Dizziness G1–2, patients [1, 7]: 2
- Dysguesia G1–2, patients [1, 7]: 2
- Dysguesia G3–4, patients [1, 7]: 1
- Elevated creatinine G1–2, patients [1, 7]: 2
- Elevated creatinine G3–4, patients [1, 7]: 1
- Fatigue G1–2, patients [1, 7]: 19
- Fatigue G3–4, patients [1, 7]: 3
- Lymphopenia G1–2, % [1, 7]: 31%
- Lymphopenia G3–4, % [1, 7]: 3%
- Lymphopenia G3–4, patients [1, 7]: 1
- Nausea G1–2, patients [1, 7]: 13
- Nausea G3–4, % [1, 7]: 15%
- Nausea G3–4, patients [1, 7]: 6
- Neutropenia G1–2, % [1, 7]: 3%
- Neutropenia G1–2, patients [1, 7]: 1
- Poor wound healing G1–2, patients [1, 7]: 2
- Rash G1–2, patients [1, 7]: 15
- Stomatitis G1–2, patients [1, 7]: 16
- Thrombocytopenia G1–2, % [1, 7]: 21%
- Thrombocytopenia G1–2, patients [1, 7]: 8
- Thrombocytopenia G3–4, % [1, 7]: 3%
- Thrombocytopenia G3–4, patients [1, 7]: 1
- Vitiligo G1–2, % [1, 7]: 5%
- Vitiligo G1–2, patients [1, 7]: 2
- Weight loss G1–2, % [1, 7]: 18%
- Weight loss G1–2, patients [1, 7]: 7
- Anemia G1–2, % [1, 8]: 9%
- Anemia G1–2, patients [1, 8]: 1
- Anemia G3–4, % [1, 8]: 9%
- Anemia G3–4, patients [1, 8]: 1
- Anorexia G1–2, % [1, 8]: 36%
- Anorexia G1–2, patients [1, 8]: 4
- Diarrhea G1–2, patients [1, 8]: 3
- Fatigue G1–2, patients [1, 8]: 5
- Lymphopenia G1–2, % [1, 8]: 45%
- Lymphopenia G1–2, patients [1, 8]: 5
- Nausea G1–2, patients [1, 8]: 4
- Nausea G3–4, patients [1, 8]: 1
- Neutropenia G1–2, patients [1, 8]: 1
- Rash G1–2, patients [1, 8]: 3
- Stomatitis G1–2, patients [1, 8]: 4
- Thrombocytopenia G1–2, % [1, 8]: 36%
- Thrombocytopenia G1–2, patients [1, 8]: 4
- Thrombocytopenia G3–4, % [1, 8]: 9%
- Thrombocytopenia G3–4, patients [1, 8]: 1
- Weight loss G1–2, % [1, 8]: 18%
- Weight loss G1–2, patients [1, 8]: 2
- Anemia G1–2, % [1, 9]: 33%
- Anemia G1–2, patients [1, 9]: 1
- Anemia G3–4, % [1, 9]: 33%
- Anemia G3–4, patients [1, 9]: 1
- Anorexia G1–2, % [1, 9]: 33%
- Anorexia G1–2, patients [1, 9]: 1
- Diarrhea G1–2, % [1, 9]: 33%
- Diarrhea G1–2, patients [1, 9]: 1
- Fatigue G1–2, % [1, 9]: 67%
- Fatigue G1–2, patients [1, 9]: 2
- Lymphopenia G1–2, % [1, 9]: 33%
- Lymphopenia G1–2, patients [1, 9]: 1
- Rash G1–2, patients [1, 9]: 1
- Stomatitis G1–2, patients [1, 9]: 1
- Weight loss G1–2, % [1, 9]: 67%
- Weight loss G1–2, patients [1, 9]: 2
- Anal fissure G1–2, % [1, 10]: 11%
- Anal fissure G1–2, patients [1, 10]: 1
- Anemia G1–2, % [1, 10]: 22%
- Anemia G1–2, patients [1, 10]: 2
- Anemia G3–4, patients [1, 10]: 1
- Anorexia G1–2, % [1, 10]: 56%
- Anorexia G1–2, patients [1, 10]: 5
- Anorexia G3–4, % [1, 10]: 11%
- Anorexia G3–4, patients [1, 10]: 1
- Constipation G1–2, % [1, 10]: 11%
- Constipation G1–2, patients [1, 10]: 1
- Diarrhea G1–2, % [1, 10]: 11%
- Diarrhea G1–2, patients [1, 10]: 1
- Fatigue G1–2, patients [1, 10]: 2
- Fatigue G3–4, patients [1, 10]: 2
- Lymphopenia G1–2, % [1, 10]: 33%
- Lymphopenia G1–2, patients [1, 10]: 3
- Nausea G1–2, patients [1, 10]: 4
- Nausea G3–4, patients [1, 10]: 1
- Rash G1–2, patients [1, 10]: 2
- Stomatitis G1–2, patients [1, 10]: 4
- Thrombocytopenia G1–2, % [1, 10]: 22%
- Thrombocytopenia G1–2, patients [1, 10]: 2
- Weight loss G1–2, patients [1, 10]: 1
- Anal fissure G1–2, % [1, 11]: 6%
- Anal fissure G1–2, patients [1, 11]: 1
- Anemia G3–4, % [1, 11]: 6%
- Anemia G3–4, patients [1, 11]: 1
- Anorexia G1–2, % [1, 11]: 38%
- Anorexia G1–2, patients [1, 11]: 6
- Anorexia G3–4, % [1, 11]: 13%
- Anorexia G3–4, patients [1, 11]: 2
- Constipation G1–2, patients [1, 11]: 4
- Diarrhea G1–2, % [1, 11]: 13%
- Diarrhea G1–2, patients [1, 11]: 2
- Dizziness G1–2, % [1, 11]: 13%
- Dizziness G1–2, patients [1, 11]: 2
- Dysguesia G1–2, patients [1, 11]: 2
- Dysguesia G3–4, patients [1, 11]: 1
- Elevated creatinine G1–2, patients [1, 11]: 2
- Elevated creatinine G3–4, patients [1, 11]: 1
- Fatigue G1–2, patients [1, 11]: 10
- Fatigue G3–4, patients [1, 11]: 1
- Lymphopenia G1–2, % [1, 11]: 38%
- Lymphopenia G1–2, patients [1, 11]: 6
- Lymphopenia G3–4, % [1, 11]: 6%
- Lymphopenia G3–4, patients [1, 11]: 1
- Nausea G1–2, patients [1, 11]: 5
- Nausea G3–4, % [1, 11]: 25%
- Nausea G3–4, patients [1, 11]: 4
- Poor wound healing G1–2, patients [1, 11]: 2
- Rash G1–2, patients [1, 11]: 9
- Stomatitis G1–2, patients [1, 11]: 7
- Thrombocytopenia G1–2, % [1, 11]: 13%
- Thrombocytopenia G1–2, patients [1, 11]: 2
- Vitiligo G1–2, patients [1, 11]: 2
- Weight loss G1–2, % [1, 11]: 13%
- Weight loss G1–2, patients [1, 11]: 2
- Grade 3 pulmonary tumor abscess ([1]; head and neck cancer patient with history of aspiration, cycle 3): One patient
- Recommended phase II dose of HCQ ([1]; in combination with TEM 25 mg weekly): 600 mg twice daily
- Maximum tolerated dose (MTD) of HCQ ([1]; in combination with TEM 25 mg weekly, up to 1200 mg/d): not reached; also recorded: not defined
- Grade 4 cholangitis and sepsis during tumor regression ([1]; melanoma patient with large gall bladder metastases, cohort not stated): One patient
- PD (progressive disease), patients (advanced solid tumors; [12]): 2
- PR (partial response), patients (advanced solid tumors; [12]): 0
- PD (progressive disease), patients (advanced solid tumors; [13]): 0
- PR (partial response), patients (advanced solid tumors; [13]): 0
- PD (progressive disease), patients (advanced solid tumors; [14]): 4
- PR (partial response), patients (advanced solid tumors; [14]): 0
- PD (progressive disease), patients (advanced solid tumors; [15]): 1
- PR (partial response), patients (advanced solid tumors; [15]): 0
- PD (progressive disease), % (advanced solid tumors; [16]): 33%
- PD (progressive disease), patients (advanced solid tumors; [16]): 7
- PR (partial response), % (advanced solid tumors; [16]): 0 (0%)
- PR (partial response), patients (advanced solid tumors; [16]): 0 (0%)
- Partial responses by RECIST 1.0, whole study (advanced solid tumors; all cohorts): No partial responses
- Patients with some degree of tumor shrinkage (waterfall plot) (advanced solid tumors; [17]): 7
- Patients with some degree of tumor shrinkage, % (advanced solid tumors; [17]): 37%
- PD (progressive disease), patients (advanced melanoma [2]; [18]): 1
- PR (partial response), patients (advanced melanoma [2]; [18]): 0
- PD (progressive disease), patients (advanced melanoma [2]; [19]): 4
- PR (partial response), patients (advanced melanoma [2]; [19]): 0
- PD (progressive disease), % (advanced melanoma [2]; Melanoma patients, Total, N=19): 26%
- PD (progressive disease), patients (advanced melanoma [2]; Melanoma patients, Total, N=19): 5
- PR (partial response), patients (advanced melanoma [2]; Melanoma patients, Total, N=19): 0
- Median progression-free survival (advanced melanoma [2]; evaluable melanoma patients, HCQ 1200 mg/d + TEM, 95%CI 2–6 mo): 3.5 mo
- Patients with some degree of tumor shrinkage (waterfall plot) (advanced melanoma [2]; [20]): 6
- Patients with some degree of tumor shrinkage, % (advanced melanoma [2]; [20]): 50%
- Vd/F ([3]; human, whole blood, po): 865 L
- Cl/F, apparent oral clearance, bootstrap estimate [3, 21]: 15.953 L/h
- Ka, absorption rate constant, bootstrap estimate [3, 21]: 0.758 h
- Q, intercompartmental clearance, bootstrap estimate [3, 21]: 26.421 L/h
- Tlag, absorption lag time, bootstrap estimate [3, 21]: 0.564 h
- V2/F, apparent peripheral volume of distribution, bootstrap estimate [3, 21]: 3285.0246 L
- V/F, apparent central volume of distribution, bootstrap estimate [3, 21]: 496.0499 L
- Cl/F, apparent oral clearance, model estimate [3, 22]: 17.517 L/h
- Ka, absorption rate constant, model estimate [3, 22]: 0.649 h
- Q, intercompartmental clearance, model estimate [3, 22]: 26.067 L/h
- Tlag, absorption lag time, model estimate [3, 22]: 0.399 h
- V2/F, apparent peripheral volume of distribution, model estimate [3, 22]: 3236.73 L
- Time to steady-state of HCQ blood concentrations, average ([3]; simulated from final PK model for individual patients): 350 h and 360 h
- Blood HCQ AUC, Cmax, Cmin and Cavg relationship to dose ([3]; simulated steady-state, 200–1200 mg/d): proportional to daily HCQ dose

Structure (SMILES): CO[C@H]1C[C@@H]2CC[C@@H](C)[C@@](O)(O2)C(=O)C(=O)N2CCCC[C@H]2C(=O)O[C@H]([C@H](C)C[C@@H]2CC[C@@H](OC(=O)C(C)(CO)CO)[C@H](OC)C2)CC(=O)[C@H](C)/C=C(\C)[C@@H](O)[C@@H](OC)C(=O)[C@H](C)C[C@H](C)/C=C/C=C/C=C/1C [TEM, temsirolimus]
- AV/cell in PBMC after TEM treatment alone [4]: no significant increase in AV
- AV in tumor tissue compared with baseline [5]: no accumulation of AV
- Patients with partial response (advanced melanoma [6]): 1
- Patients with stable disease (advanced melanoma [6]): 0
